Experiments:
West Nile virus = assay: Antiviral activity against West Nile virus clinical isolate infected in golden hamster BHK21 cells assessed as protection against virus-induced cytopathic effect after 3 to 4 days by MTT assay; format: functional, organism-based; settings: BHK-21
Outline: (§1)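 BHK-21 cells (MDBK for BVDV) seeded at 5×10^4 (BHK) or 3×10^4 (MDBK) cells/well and grown overnight to confluence. Infected at m.o.i. 0.01 in maintenance MEM-Earle with 0.5% inactivated FBS. Serial compound dilutions added 2 h later (final 100, 20, 4, 0.8 µM; DMSO ≤0.1%). Viability read by MTT after 3–4 days at 37 °C. EC50 obtained by linear regression against untreated controls; mean of three determinations.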

[1] = Antiviral activity against Human enterovirus B Faulkner ATCC VR 185 infected in African green monkey Vero 76 cells assessed as protection against virus-induced cytopathic effect after 3 days by crystal violet staining-based plaque reduction assay; format: functional, cell-based; settings: Faulkner ATCC VR 185, Vero 76, 72 h
Vaccinia virus = assay: Antiviral activity against Vaccinia virus Lister ATCC VR 1549 infected in African green monkey Vero 76 cells assessed as protection against virus-induced cytopathic effect after 3 days by crystal violet staining-based plaque reduction assay; format: functional, organism-based; settings: Orthopoxvirus vaccinia, ATCC VR 1549, Vero 76, 72 h
Yellow fever virus [2] = assay: Antiviral activity against Yellow fever virus 17D vaccine (Stamaril Pasteur J07B01) infected in golden hamster BHK21 cells assessed as protection against virus-induced cytopathic effect after 3 to 4 days by MTT assay; format: functional, organism-based; settings: BHK-21; outline: as §1
[3] = test system: Mammalian orthoreovirus 1; assay: Antiviral activity against Reovirus 1 infected in golden hamster BHK21 cells assessed as protection against virus-induced cytopathic effect after 3 to 4 days by MTT assay; format: functional, organism-based; settings: Mammalian orthoreovirus 1, BHK-21; outline: as §1
Enterovirus C = assay: Antiviral activity against Enterovirus C Sabin […] infected in African green monkey Vero 76 cells assessed as protection against virus-induced cytopathic effect after 2 days by crystal violet staining-based plaque reduction assay; format: functional, organism-based; settings: Vero 76, 48 h
[4] = Selectivity index, ratio of CC50 for golden hamster BHK21 cells to EC50 for Yellow fever virus 17D; format: toxicity; settings: read-out: Ratio CC50/EC50
Outline: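 Selectivity index calculated as BHK-21 CC50 divided by YFV EC50, both from MTT assays.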

Human alphaherpesvirus 1 = assay: Antiviral activity against Human herpesvirus 1 KOS ATCC VR 1493 infected in African green monkey Vero 76 cells assessed as protection against virus-induced cytopathic effect after 3 days by crystal violet staining-based plaque reduction assay; format: functional, organism-based; settings: Human alphaherpesvirus 1, KOS, Vero 76, 72 h
Yellow fever virus [5] = assay: Potency index, ratio of azauridine EC50 to compound EC50 for Yellow fever virus 17D vaccine (Stamaril Pasteur J07B01); format: functional
dengue virus type 2 = assay: Antiviral activity against Dengue virus type 2 clinical isolate infected in golden hamster BHK21 cells assessed as protection against virus-induced cytopathic effect after 3 to 4 days by MTT assay; format: functional, organism-based; settings: BHK-21; outline: as §1
[6] = Selectivity index, ratio of CC50 for African green monkey Vero 76 cells to EC50 for Human coxsackievirus B5 Faulkner; format: toxicity; settings: read-out: Ratio CC50/EC50
Outline: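 Selectivity index calculated as Vero 76 CC50 (MTT) divided by CVB-5 plaque-reduction EC50.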

[7] = test system: Bovine viral diarrhea virus 1; assay: Antiviral activity against Bovine viral diarrhea virus NADL ATCC VR 534 infected in bovine MDBK cells assessed as protection against virus-induced cytopathic effect after 3 to 4 days by MTT assay; format: functional, organism-based, Bovine viral diarrhea virus 1-NADL; settings: Bovine viral diarrhea virus isolates and strains, ATCC VR 534, MDBK; outline: as §1
[8] = test system: Vesicular stomatitis Indiana virus; assay: Antiviral activity against Vesicular stomatitis virus Indiana ATCC VR 158 infected in African green monkey Vero 76 cells assessed as protection against virus-induced cytopathic effect after 2 days by crystal violet staining-based plaque reduction assay; format: functional, organism-based; settings: ATCC VR 158, Vero 76, 48 h
[9] = Cytotoxicity against human MT4 cells assessed as decrease in cell viability after 96 hrs by MTT assay; format: cell-based
Outline: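 Exponentially growing MT-4 cells seeded at 1×10^5 cells/mL in RPMI-1640 with 10% FBS and incubated with serial compound dilutions at 37 °C, 5% CO2. Viability read by MTT after 96 h. CC50 by linear regression versus untreated controls.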

[10] = Cytotoxicity against bovine MDBK cells assessed as decrease in cell viability after 72 hrs by MTT assay; format: cell-based, Bos taurus; settings: cattle
Outline: (§2)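 Uninfected MDBK (6×10^5 cells/mL, 10% horse serum) or BHK (1×10^6 cells/mL, 10% FBS) cells in MEM-Earle with serial compound dilutions at 37 °C, 5% CO2, run in parallel with the antiviral assays. Viability read by MTT after 72 h. CC50 by linear regression; mean of three determinations.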

[11] = Cytotoxicity against African green monkey Vero 76 cells assessed as decrease in cell viability after 48 to 96 hrs by MTT assay; format: cell-based; settings: chlorocebus sabaeus
Outline: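 Vero 76 cells seeded at 5×10^5 cells/mL in D-MEM with 10% FBS and incubated with serial compound dilutions at 37 °C, 5% CO2. Viability read by MTT after 48–96 h. CC50 by linear regression versus untreated controls.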

[12] = test system: Human immunodeficiency virus 1; assay: Antiviral activity against HIV1 3B infected in human MT4 cells assessed as protection against virus-induced cytopathic effect after 4 days by MTT assay; format: functional, organism-based; settings: Human immunodeficiency virus 1, 3B, MT4, 96 h
Outline: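 MT-4 cells (1×10^4/well) in RPMI with serial compound dilutions, infected with 100 CCID50 HIV-1 (m.o.i. 0.01). Viability read by MTT after 4 days at 37 °C. EC50 for 50% protection from cytopathicity obtained by linear regression versus untreated controls; mean of three determinations.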

Human orthopneumovirus = assay: Antiviral activity against Human respiratory syncytial virus A2 ATCC VR 1540 infected in African green monkey Vero 76 cells assessed as protection against virus-induced cytopathic effect after 5 days by crystal violet staining-based plaque reduction assay; format: functional, organism-based; settings: ATCC VR 1540, Vero 76, 120 h
[13] = Cytotoxicity against golden hamster BHK21 cells assessed as decrease in cell viability after 72 hrs by MTT assay; format: cell-based, Mesocricetus auratus, BHK-21; outline: as §2
[14] = Selectivity index, ratio of CC50 for bovine MDBK cells to EC50 for Bovine viral diarrhea virus NADL ATCC VR 534; format: toxicity; settings: cattle, read-out: Ratio CC50/EC50
Outline: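 Selectivity index calculated as MDBK CC50 divided by BVDV EC50, both by MTT.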

SMILES | EC50 (West Nile virus) [µM] | EC50 [1] [µM] | EC50 (Vaccinia virus) [µM] | EC50 (Yellow fever virus [2]) [µM] | EC50 [3] [µM] | EC50 (Enterovirus C) [µM] | selectivity ratio [4] | EC50 (Human alphaherpesvirus 1) [µM] | Ratio EC50 (Yellow fever virus [5]) | EC50 (dengue virus type 2) [µM] | selectivity ratio [6] | EC50 [7] [µM] | EC50 [8] [µM] | CC50 at 96 h [9] [µM] | CC50 at 72 h [10] [µM] | CC50 [11] [µM] | EC50 [12] [µM] | EC50 (Human orthopneumovirus) [µM] | CC50 at 72 h [13] [µM] | selectivity ratio [14]
NS(=O)(=O)c1ccc(N2N=C(c3ccc(Oc4ccccc4)cc3)CC2c2ccccc2F)cc1 (stereo not drawn) | > 34 | 7 | > 96 | 1.9 | > 32 | > 96 | 17.9 | > 96 | 10 | > 34 | 13.7 | > 36 | > 96 | 36 | 36 | 96 | > 36 | > 96 | 32 to 34 | 
Cc1cccc(C2CC(c3ccc(OCc4ccccc4)cc3)=NN2c2ccc(S(N)(=O)=O)cc2)c1 (stereo not drawn) | > 9 | 8 | > 100 | 1.8 | > 8 | > 100 | 5 | > 100 | 10 | > 9 | 12.5 | 12.5 | > 100 | 44 | 56 | 100 | > 44 | > 100 | 8 to 9 | 4.5
NS(=O)(=O)c1ccc(N2N=C(c3ccc(OCc4ccccc4)cc3)CC2c2ccc(Cl)cc2)cc1 (stereo not drawn) | > 15 | > 82 | > 82 | 1.9 | > 16 | > 82 | 7.9 | > 82 | 10 | > 15 |  | 4.5 | > 82 | 70 | 16 | 82 | > 70 | > 82 | 15 to 16 | 3.6
Cc1cc(CCCOc2c(C)cc(-c3noc(C(F)(F)F)n3)cc2C)on1 [PLECONARIL] |  | 0.005 |  |  |  | 2.7 |  |  |  |  | 16000 |  |  |  |  | 83 |  |  |  | 
NS(=O)(=O)c1ccc(N2N=C(c3ccc(Oc4ccccc4)cc3)CC2c2ccccc2Cl)cc1 (stereo not drawn) | > 9 | 10.5 | > 29 | 1.8 | > 8 | > 29 | 5 | > 29 | 10 | > 9 | 2.8 | > 5 | > 29 | 40 | 5 | 29 | > 40 | > 29 | 8 to 9 | 
NS(=O)(=O)c1ccc(N2N=C(c3ccc(Oc4ccccc4)cc3)CC2c2cccc(F)c2)cc1 (stereo not drawn) | > 10 | 4.2 | > 28 | 1.8 | > 11 | > 28 | 5.6 | > 28 | 10 | > 10 | 6.7 | > 12 | > 28 | 25 | 12 | 28 | > 25 | > 28 | 10 to 11 | 
NS(=O)(=O)c1ccc(N2N=C(c3ccc(OCc4ccccc4)cc3)CC2c2cccc(Cl)c2)cc1 (stereo not drawn) | > 45 | > 85 | > 85 | 2 | > 47 | > 85 | 22.5 | > 85 | 10 | > 45 |  | 5.5 | > 85 | 36 | 40 | 85 | 11 | > 85 | 45 to 47 | 7.3
NS(=O)(=O)c1ccc(N2N=C(c3ccc(OCc4ccccc4)cc3)CC2c2ccccc2Cl)cc1 (stereo not drawn) | > 12 | > 92 | > 92 | 1.9 | > 12 | > 92 | 6.3 | > 92 | 10 | > 12 |  | 7.5 | > 92 | 26 | 52 | 92 | > 26 | > 92 | 12 | 6.9
NS(=O)(=O)c1ccc(N2N=C(c3ccccc3)CC2c2ccccc2Cl)cc1 (stereo not drawn) | > 14 | > 26 | > 26 | 2.4 | > 13 | > 26 | 5.8 | > 26 | 10 | > 14 |  | > 9 | > 26 | 44 | 9 | 26 | > 44 | > 26 | 13 to 14 | 
NS(=O)(=O)c1ccc(N2N=C(c3ccc(Oc4ccccc4)cc3)CC2c2ccc(F)cc2)cc1 (stereo not drawn) | > 9 | 6 | > 25 | 1.8 | > 8 | > 25 | 5 | > 25 | 10 | > 9 | 4.2 | > 6 | > 25 | 33 | 6 | 25 | > 33 | > 25 | 8 to 9 | 
Cc1ccccc1C1CC(c2ccc(OCc3ccccc3)cc2)=NN1c1ccc(S(N)(=O)=O)cc1 (stereo not drawn) | > 22 | > 100 | > 100 | 1.8 | > 20 | > 100 | 12.2 | > 100 | 10 | > 22 |  | > 100 | > 100 | ≥ 100 | > 100 | 100 | > 100 | > 100 | 20 to 22 | 
NC(=O)c1ncn([C@@H]2O[C@H](CO)[C@@H](O)[C@H]2O)n1 [RIBAVIRIN] |  |  |  |  |  |  |  |  |  |  |  | 20 |  |  | 62 | > 100 |  | 1.2 |  | 3
